{"data": "Measurements pooled from the literature", "cell line": "PC-3", "effect on": "cell growth or viability", "note": "Compare with care: the assays were run in different laboratories."}
{"SMILES": "COc1cc2ncnc(Nc3ccc(F)c(Cl)c3)c2cc1NC(=O)N/N=C/CN(C)C", "test": "MTT", "setting": "72 h", "quantity": "IC50", "value": "2780 nM"}
{"SMILES": "Cc1cc(C)cc(COc2cc3c(cc2OCc2cc(C)cc(C)c2)[C@H]2C[C@](O)(Cc4cn(Cc5ccc(-c6ccccc6)cc5)nn4)C[C@H](C)N2CC3)c1", "test": "MTT", "quantity": "IC50", "value": "206 nM"}
{"SMILES": "O=C(Nc1cccc(Oc2ccccn2)c1)C1CCCN(C(=O)c2cc(C(F)(F)F)cc(C(F)(F)F)c2)C1 (stereo not shown)", "test": "WST-1", "setting": "100 µM", "quantity": "inhibition", "value": "0%"}
{"SMILES": "COCCCOc1ccnc(COc2ccc(NC(=O)Nc3ccc(Cl)cc3)cc2)c1C", "test": "MTT", "setting": "72 h", "quantity": "IC50", "value": "> 100000 nM"}
{"SMILES": "CSc1cccc(NC(=O)C2CCCN(C(=O)c3cc(C(F)(F)F)cc(C(F)(F)F)c3)C2)c1 (stereo not shown)", "test": "WST-1", "setting": "100 µM", "quantity": "inhibition", "value": "0%"}
{"SMILES": "CCN(CC)CCCn1cccc1/C=N/NC(=O)Nc1cc2c(Nc3ccc(F)c(Cl)c3)ncnc2cc1OC", "test": "MTT", "setting": "72 h", "quantity": "IC50", "value": "1180 nM"}
{"SMILES": "COc1ccc(C(=O)/C=C/c2cccc(Cl)c2Cl)cc1S(N)(=O)=O", "test": "SRB", "setting": "48 h", "quantity": "GI50", "value": "4500 nM"}
{"SMILES": "O=C(N/N=C/CN1CCOCC1)Nc1cc2c(Nc3ccc(F)c(Cl)c3)ncnc2cc1O[C@H]1CCOC1", "test": "MTT", "setting": "72 h", "quantity": "IC50", "value": "3390 nM"}
{"SMILES": "CSc1cccc(NC(=O)C2CCCN(C(=O)c3cccc(-c4ccco4)c3)C2)c1 (stereo not shown)", "test": "WST-1", "setting": "100 µM", "quantity": "inhibition", "value": "0%"}
{"SMILES": "O=C(N/N=C/CN1CCCCC1)Nc1cc2c(Nc3ccc(F)c(Cl)c3)ncnc2cc1O[C@H]1CCOC1", "test": "MTT", "setting": "72 h", "quantity": "IC50", "value": "810 nM"}
{"SMILES": "COc1ccc(C(=O)/C=C/c2ccc(Cl)c(Cl)c2)cc1S(N)(=O)=O", "test": "SRB", "setting": "10 µM", "quantity": "inhibition", "value": "90%"}
{"SMILES": "COc1cccc(NC(=O)CN2C(=O)/C(=C/c3ccco3)SC2=S)c1", "test": "MTT", "setting": "10 µM", "quantity": "inhibition", "value": "8.63%"}
{"SMILES": "NC1(C(=O)N[C@@H](CCO)c2ccc(Cl)cc2)CCN(c2ncnc3[nH]ccc23)CC1", "setting": "72 h", "quantity": "GI50", "value": "> 8000 nM"}
{"SMILES": "COc1cccc(NC(=O)CN2C(=O)/C(=C/c3ccccc3)SC2=S)c1", "test": "MTT", "setting": "10 µM", "quantity": "inhibition", "value": "17.8%"}
{"SMILES": "O=C(N/N=C/CN1CCCC1)Nc1cc2c(Nc3ccc(F)c(Cl)c3)ncnc2cc1O[C@H]1CCOC1", "test": "MTT", "setting": "72 h", "quantity": "IC50", "value": "3890 nM"}
{"SMILES": "CC(C)(C)OC(=O)c1cccc(NC(=O)C2CCCN(C(=O)c3cc(C(F)(F)F)cc(C(F)(F)F)c3)C2)c1 (stereo not shown)", "test": "WST-1", "setting": "100 µM", "quantity": "inhibition", "value": "0%"}
{"SMILES": "C=CS(=O)(=O)Nc1ccc(CCn2cc(C[C@@]3(O)C[C@@H]4c5cc(OCc6cc(C)cc(C)c6)c(OCc6cc(C)cc(C)c6)cc5CCN4[C@@H](C)C3)nn2)cc1", "test": "MTT", "quantity": "IC50", "value": "1730 nM"}
{"SMILES": "CN1CCN(CCCn2cccc2/C=N/NC(=O)Nc2cc3c(Nc4ccc(F)c(Cl)c4)ncnc3cc2O[C@H]2CCOC2)CC1", "test": "MTT", "setting": "72 h", "quantity": "IC50", "value": "2060 nM"}
{"SMILES": "O=C(CN1C(=O)/C(=C/c2ccco2)SC1=S)Nc1ccccc1", "test": "MTT", "setting": "10 µM", "quantity": "inhibition", "value": "23.1%"}
{"SMILES": "COc1ccc(C(=O)/C=C/c2ccccc2Br)cc1S(N)(=O)=O", "test": "SRB", "setting": "48 h", "quantity": "GI50", "value": "4300 nM"}
{"SMILES": "COc1ccnc(COc2ccc(NC(=O)Nc3ccc(Cl)c(C(F)(F)F)c3)cc2)c1OC", "test": "MTT", "setting": "72 h", "quantity": "IC50", "value": "> 100000 nM"}
{"SMILES": "O=C(N/N=C/c1cccn1CCN1CCCC1)Nc1cc2c(Nc3ccc(F)c(Cl)c3)ncnc2cc1O[C@H]1CCOC1", "test": "MTT", "setting": "72 h", "quantity": "IC50", "value": "1900 nM"}
{"SMILES": "O=C(Nc1cccc(CN2CCOCC2)c1)C1CCCN(C(=O)c2cc(C(F)(F)F)cc(C(F)(F)F)c2)C1 (stereo not shown)", "test": "WST-1", "setting": "100 µM", "quantity": "inhibition", "value": "0%"}
{"SMILES": "COc1cc(-c2ccc(-c3ccc(C(=N)N)nc3)s2)cc(OC)c1OC", "quantity": "GI50", "value": "3110 nM"}
{"SMILES": "O=C(CN1C(=O)/C(=C/c2cccs2)SC1=S)Nc1ccccc1", "test": "MTT", "setting": "10 µM", "quantity": "inhibition", "value": "5.3%"}
{"SMILES": "COc1ccc(C(=O)/C=C/c2cccc(Cl)c2)cc1S(N)(=O)=O", "test": "SRB", "setting": "48 h", "quantity": "GI50", "value": "2200 nM"}
{"SMILES": "COc1ccnc(COc2ccc(NC(=O)Nc3ccc(Cl)cc3)cc2)c1OC", "test": "MTT", "setting": "72 h", "quantity": "IC50", "value": "> 100000 nM"}
{"SMILES": "O=C(CN1C(=O)/C(=C/c2ccccc2O)SC1=S)Nc1ccccc1", "test": "MTT", "setting": "10 µM", "quantity": "inhibition", "value": "36.2%"}
{"SMILES": "Cc1cc(C)cc(COc2cc3c(cc2OCc2cc(C)cc(C)c2)[C@H]2C[C@](O)(Cc4cn(Cc5ccc6ccccc6c5)nn4)C[C@H](C)N2CC3)c1", "test": "MTT", "quantity": "IC50", "value": "264 nM"}
{"SMILES": "Cc1c(OCC(F)(F)F)ccnc1COc1ccc(NC(=O)Nc2cccc(C(F)(F)F)c2)cc1", "test": "MTT", "setting": "72 h", "quantity": "IC50", "value": "> 100000 nM"}
{"SMILES": "CN1CCN(C/C=N/NC(=O)Nc2cc3c(Nc4ccc(F)c(Cl)c4)ncnc3cc2O[C@H]2CCOC2)CC1", "test": "MTT", "setting": "72 h", "quantity": "IC50", "value": "1830 nM"}
{"SMILES": "Cc1cc(C)cc(COc2cc3c(cc2OCc2cc(C)cc(C)c2)[C@H]2C[C@](O)(Cc4cn(Cc5cnccn5)nn4)C[C@H](C)N2CC3)c1", "test": "MTT", "quantity": "IC50", "value": "480 nM"}
{"SMILES": "CC(C)c1ccc(/C=C2\\SC(=S)N(CC(=O)Nc3ccccc3)C2=O)cc1", "test": "MTT", "setting": "10 µM", "quantity": "inhibition", "value": "29%"}
{"SMILES": "CC/C(=C(\\c1ccccc1)c1ccc(OCCN(C)C)cc1)c1ccccc1", "test": "ATP luminescence", "setting": "72 h", "quantity": "EC90", "value": "31000 nM"}
{"SMILES": "O=C(Nc1ccc(Cl)cn1)C1CCCN(C(=O)c2cc(C(F)(F)F)cc(C(F)(F)F)c2)C1 (stereo not shown)", "test": "WST-1", "setting": "100 µM", "quantity": "inhibition", "value": "0%"}
{"SMILES": "COc1ccc(C(=O)/C=C/c2cccc3ccccc23)cc1S(N)(=O)=O", "test": "SRB", "setting": "48 h", "quantity": "GI50", "value": "2300 nM"}
{"SMILES": "COc1ccnc(COc2ccc(NC(=O)Nc3cccc(C(F)(F)F)c3)cc2)c1OC", "test": "MTT", "setting": "72 h", "quantity": "IC50", "value": "75000 nM"}
{"SMILES": "C/C=C/C(=O)Nc1ccc(CCn2cc(C[C@@]3(O)C[C@@H]4c5cc(OCc6cc(C)cc(C)c6)c(OCc6cc(C)cc(C)c6)cc5CCN4[C@@H](C)C3)nn2)cc1", "test": "MTT", "quantity": "IC50", "value": "273 nM"}
{"SMILES": "COc1ccc(C(=O)/C=C/c2cccnc2)cc1S(N)(=O)=O", "test": "SRB", "setting": "48 h", "quantity": "GI50", "value": "16600 nM"}
{"SMILES": "COc1cc2c(c(OC)c1OC)-c1ccc(OC)c(=O)cc1[C@@H](NC(C)=O)CC2", "test": "MTT", "setting": "10 µM", "quantity": "inhibition", "value": "58.6%"}
{"SMILES": "Cc1cc(C)cc(COc2cc3c(cc2OCc2cc(C)cc(C)c2)[C@H]2C[C@](O)(Cc4cn(CCc5ccc(N)cc5)nn4)C[C@H](C)N2CC3)c1", "test": "MTT", "quantity": "IC50", "value": "490 nM"}
{"SMILES": "O=C(CN1C(=O)/C(=C/c2cccc(Br)c2)SC1=S)Nc1ccccc1", "test": "MTT", "setting": "10 µM", "quantity": "inhibition", "value": "27.3%"}
{"SMILES": "COc1ccc(C(=O)/C=C/c2ccc3ccccc3c2)cc1S(N)(=O)=O", "test": "SRB", "setting": "48 h", "quantity": "GI50", "value": "1800 nM"}
